The values that follow come from ChEMBL document CHEMBL5532699, “Design, docking optimization, and evaluation of biotin-PEG4-1,8-naphthalimide as a potent and safe antitumor agent with dual targeting of ferroptosis and DNA” (RSC Med Chem, 2024).

Broadly, the IC50 is the midpoint of a concentration-inhibition curve. In general, inhibition in vivo refers to the change of the read-out against control, counted positive when it falls.

The nature of series [1]: Cytotoxicity against HUVEC cells incubated for 48 hrs by MTT assay. Type of series: toxicity, cell-based. The conditions noted are these: human. The method, boiled down: (§1)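 Monolayer cells in DMEM with 10% FBS, penicillin and streptomycin, 37°C, 5% CO2. Exponentially growing cells were seeded in 96-well plates and exposed to compound for 48 h. MTT was then added for 4 h at 37°C. Medium was removed, formazan dissolved in DMSO, and OD read at 490 nm. Each plate had five replicate wells, and assays were repeated three times per line.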
(In general: Tetrazolium assays rely on reduction of a dye to a coloured formazan, in cell work by metabolically active cells.)

A further series concerns A549. As to the kind of experiment: Antiproliferative activity against human A549 cells incubated for 48 hrs by MTT assay. Type of series: functional, cell-based. The conditions noted are these: A549, 48 h. The gist of the method: as §1
The test system of the next series is U-251. The series is described as follows: Antitumor activity against human U-251 cells xenografted in nude mouse assessed as tumor inhibition ratio at 48 mg/kg, ip administered once every two days for 21 days relative to control. Type of series: functional. The settings on record: U-251, 504 h, time 21 day. The method, boiled down:
(§2)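 1×10^6 tumor cells injected s.c. into the right flank of nude mice. At mean tumor volume 60–80 mm³, animals randomized to vehicle or treatment groups (n = 6). Compound in 5% v/v DMSO/saline given i.p. every 2 days. Tumor size and weight recorded; volume = lw²/2 from length and width. Body weight tracked as the systemic toxicity index.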
For orientation: In xenograft studies the graft and the host belong to different species.

Series [2] in a line: Toxicity in nude mouse xenografted with human MGC-803 cells assessed as effect on animal behavior at 24 to 48 mg/kg, ip administered once every two days for 21 days. The settings on record: in vivo, 504 h, dose 24-48 mg/kg, time 21 day. Type of series: organism-based. The gist of the method: as §2

For the compound `CN(C)CCN1C(=O)c2cccc3c(N4CCN(C(=O)CCOCCOCCOCCOCCNC(=O)CCCCC5SCC6NC(=O)NC65)CC4)ccc(c23)C1=O` (centres undefined), in series [1], the IC50 at 48 h is > 50 µM. The 50% inhibitory concentration (IC50) with A549 was > 50 µM. Also, the inhibition in vivo at 48 mg/kg in the series on U-251 came to 76.2%. For the same compound, the Activity entry in series [2] is “Non-Toxic”.
